The experiment addresses T1, Fatty-acid amide hydrolase 1 (Mus musculus) (UniProt O08914).
T1 sequence (whole entry): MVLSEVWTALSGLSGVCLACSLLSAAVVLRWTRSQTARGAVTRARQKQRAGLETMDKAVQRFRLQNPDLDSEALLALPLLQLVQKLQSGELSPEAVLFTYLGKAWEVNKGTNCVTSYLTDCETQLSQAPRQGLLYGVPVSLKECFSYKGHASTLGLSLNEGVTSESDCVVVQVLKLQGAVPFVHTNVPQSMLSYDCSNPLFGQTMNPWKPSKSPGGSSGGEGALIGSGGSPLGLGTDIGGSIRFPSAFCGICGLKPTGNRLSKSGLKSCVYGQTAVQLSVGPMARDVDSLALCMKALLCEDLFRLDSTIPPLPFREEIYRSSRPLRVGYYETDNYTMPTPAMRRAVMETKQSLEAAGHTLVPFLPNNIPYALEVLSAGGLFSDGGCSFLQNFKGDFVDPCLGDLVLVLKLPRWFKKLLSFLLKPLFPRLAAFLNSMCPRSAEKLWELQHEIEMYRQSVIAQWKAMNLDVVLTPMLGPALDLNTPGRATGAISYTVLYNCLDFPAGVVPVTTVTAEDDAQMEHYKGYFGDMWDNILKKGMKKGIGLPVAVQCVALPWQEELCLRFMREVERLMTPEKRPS
The experiment in a line: Inhibition of B6CBAF1/J mouse brain FAAH using [3H]AEA as substrate after 10 mins in presence of N-(3-Methylpyridin-2-yl)-2-(4-((2-(trifluoromethyl)pyridin-4-yl)amino)phenyl)propanamide by Dixon plot analysis. Summed up:
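Kinetic study in brain homogenate from male B6CBAF1/J mice (0.3 µg protein per assay). [3H]AEA hydrolysis ran for 10 min at 37 °C in Tris-EDTA buffer, pH 7.4, with the AEA:fatty acid-free BSA ratio held at 1:~4.5. Products were separated on charcoal and counted by scintillation. Competitive, mixed-type and non-competitive fits were compared by Akaike's criterion.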

The source made the active and inactive calls.

With `CC(C(=O)Nc1ncccc1Cl)c1ccc(Nc2ccnc(C(F)(F)F)c2)cc1` (stereo unspecified), the inhibition result is “Active”.

The values above are taken from ChEMBL document CHEMBL4138113, “Novel propanamides as fatty acid amide hydrolase inhibitors” (Eur J Med Chem, 2017).
